Data published in ChEMBL document CHEMBL5303300, “EUbOPEN Chemogenomics Library - Multiplex” (2023).
Where “and” joins values, the source holds several entries; their conditions need not be identical. Equal values may be shown once.

Experiments:
Format in all cases: toxicity, cell-based
[1] = system: Fibroblast; assay: Multiplex assay against human fibroblast; conditions: number of replicates 2
Summary of the method: (§1)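 Live cells were stained at seeding with Hoechst33342, BioTracker Green Microtubule Cytoskeleton Dye, MitoTracker Red and Annexin V Alexa Fluor 680, then imaged on a CQ1 microscope at 37°C and 5% CO2 after compound addition. CellPathfinder machine-learning gating split cells into Hoechst high-intensity objects or normal cells. Normal cells were split into healthy, pyknosed or fragmented nuclei, and pyknosed cells into mitotic or apoptotic. Tubulin, mitochondrial-mass and membrane-permeability phenotypes are per cents of healthy-nucleus cells.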

[2] = system: HEK-293T; assay: Multiplex assay against HEK293T; conditions: human, number of replicates 2; summary of the method: as §1
[3] = system: U2OS; assay: Multiplex assay against U2OS; conditions: human, number of replicates 2; summary of the method: as §1
[4] = 12 h, 1 µM, compound concentration 1 uM
[5] = 12 h, 10 µM, compound concentration 10 uM
[6] = 24 h, 1 µM, compound concentration 1 uM
[7] = 24 h, 10 µM, compound concentration 10 uM
[8] = 48 h, 1 µM, compound concentration 1 uM
[9] = 48 h, 10 µM, compound concentration 10 uM

SMILES: Cc1ccc2c(N)c(C(=O)NC3CCc4cc(N5CC6CCC(C5)N6)ccc4C3)sc2n1.O=CO (configuration not stated)
- Population Apoptotic (%) [1, 4]: 50% and 54%
- Population Fragmented Nuclei (%) [1, 4]: 16%
- Population Healthy Nuclei (%) [1, 4]: 73% and 68%
- Population Hoechst High Intensity Objects (%) [1, 4]: 0% and 1%
- Population Membrane Permeable-Phenotype (%) [1, 4]: 2%
- Population Mitochondria Different-Phenotype (%) [1, 4]: 1% and 2%
- Population Mitotic Cells (%) [1, 4]: 50% and 45%
- Population Normal (%) [1, 4]: 99% and 98%
- Population Pyknosed Nuclei (%) [1, 4]: 10% and 15%
- Population Tubulin-Different-Phenotype (%) [1, 4]: 17% and 14%
- Total Cell Count [1, 4]: 232 and 283
- Population Apoptotic (%) [1, 5]: 38% and 26%
- Population Fragmented Nuclei (%) [1, 5]: 16% and 24%
- Population Healthy Nuclei (%) [1, 5]: 53% and 55%
- Population Hoechst High Intensity Objects (%) [1, 5]: 3% and 5%
- Population Membrane Permeable-Phenotype (%) [1, 5]: 4% and 2%
- Population Mitochondria Different-Phenotype (%) [1, 5]: 3% and 1%
- Population Mitotic Cells (%) [1, 5]: 61% and 73%
- Population Normal (%) [1, 5]: 96% and 94%
- Population Pyknosed Nuclei (%) [1, 5]: 29% and 20%
- Population Tubulin-Different-Phenotype (%) [1, 5]: 23% and 22%
- Total Cell Count [1, 5]: 238 and 259
- Population Apoptotic (%) [1, 6]: 46% and 52%
- Population Fragmented Nuclei (%) [1, 6]: 14%
- Population Healthy Nuclei (%) [1, 6]: 75% and 71%
- Population Hoechst High Intensity Objects (%) [1, 6]: 0%
- Population Membrane Permeable-Phenotype (%) [1, 6]: 2% and 1%
- Population Mitochondria Different-Phenotype (%) [1, 6]: 3% and 2%
- Population Mitotic Cells (%) [1, 6]: 53% and 47%
- Population Normal (%) [1, 6]: 100% and 99%
- Population Pyknosed Nuclei (%) [1, 6]: 10% and 14%
- Population Tubulin-Different-Phenotype (%) [1, 6]: 15% and 14%
- Total Cell Count [1, 6]: 259 and 302
- Population Apoptotic (%) [1, 7]: 48% and 45%
- Population Fragmented Nuclei (%) [1, 7]: 18% and 23%
- Population Healthy Nuclei (%) [1, 7]: 42% and 48%
- Population Hoechst High Intensity Objects (%) [1, 7]: 7% and 6%
- Population Membrane Permeable-Phenotype (%) [1, 7]: 2% and 1%
- Population Mitochondria Different-Phenotype (%) [1, 7]: 13% and 8%
- Population Mitotic Cells (%) [1, 7]: 51% and 54%
- Population Normal (%) [1, 7]: 92% and 93%
- Population Pyknosed Nuclei (%) [1, 7]: 39% and 28%
- Population Tubulin-Different-Phenotype (%) [1, 7]: 23% and 15%
- Total Cell Count [1, 7]: 228 and 250
- Population Apoptotic (%) [1, 8]: 56% and 60%
- Population Fragmented Nuclei (%) [1, 8]: 27% and 18%
- Population Healthy Nuclei (%) [1, 8]: 67% and 71%
- Population Hoechst High Intensity Objects (%) [1, 8]: 0%
- Population Membrane Permeable-Phenotype (%) [1, 8]: 1%
- Population Mitochondria Different-Phenotype (%) [1, 8]: 1% and 3%
- Population Mitotic Cells (%) [1, 8]: 43% and 40%
- Population Normal (%) [1, 8]: 99%
- Population Pyknosed Nuclei (%) [1, 8]: 5% and 10%
- Population Tubulin-Different-Phenotype (%) [1, 8]: 18% and 17%
- Total Cell Count [1, 8]: 294 and 298
- Population Apoptotic (%) [1, 9]: 67% and 55%
- Population Fragmented Nuclei (%) [1, 9]: 20% and 22%
- Population Healthy Nuclei (%) [1, 9]: 29% and 36%
- Population Hoechst High Intensity Objects (%) [1, 9]: 11% and 10%
- Population Membrane Permeable-Phenotype (%) [1, 9]: 7% and 2%
- Population Mitochondria Different-Phenotype (%) [1, 9]: 21% and 16%
- Population Mitotic Cells (%) [1, 9]: 32% and 44%
- Population Normal (%) [1, 9]: 88% and 89%
- Population Pyknosed Nuclei (%) [1, 9]: 49% and 40%
- Population Tubulin-Different-Phenotype (%) [1, 9]: 25% and 15%
- Total Cell Count [1, 9]: 194 and 215
- Population Apoptotic (%) [2, 4]: 50% and 60%
- Population Fragmented Nuclei (%) [2, 4]: 3% and 5%
- Population Healthy Nuclei (%) [2, 4]: 85% and 82%
- Population Hoechst High Intensity Objects (%) [2, 4]: 12% and 13%
- Population Membrane Permeable-Phenotype (%) [2, 4]: 2% and 1%
- Population Mitochondria Different-Phenotype (%) [2, 4]: 57% and 50%
- Population Mitotic Cells (%) [2, 4]: 50% and 39%
- Population Normal (%) [2, 4]: 87% and 86%
- Population Pyknosed Nuclei (%) [2, 4]: 11%
- Population Tubulin-Different-Phenotype (%) [2, 4]: 79% and 80%
- Total Cell Count [2, 4]: 342 and 430
- Population Apoptotic (%) [2, 5]: 77% and 90%
- Population Fragmented Nuclei (%) [2, 5]: 7% and 15%
- Population Healthy Nuclei (%) [2, 5]: 66% and 63%
- Population Hoechst High Intensity Objects (%) [2, 5]: 66% and 71%
- Population Membrane Permeable-Phenotype (%) [2, 5]: 15% and 21%
- Population Mitochondria Different-Phenotype (%) [2, 5]: 60% and 54%
- Population Mitotic Cells (%) [2, 5]: 22% and 9%
- Population Normal (%) [2, 5]: 33% and 28%
- Population Pyknosed Nuclei (%) [2, 5]: 26% and 21%
- Population Tubulin-Different-Phenotype (%) [2, 5]: 68% and 63%
- Total Cell Count [2, 5]: 206 and 183
- Population Apoptotic (%) [2, 6]: 58% and 60%
- Population Fragmented Nuclei (%) [2, 6]: 5% and 3%
- Population Healthy Nuclei (%) [2, 6]: 86% and 89%
- Population Hoechst High Intensity Objects (%) [2, 6]: 13% and 16%
- Population Membrane Permeable-Phenotype (%) [2, 6]: 1% and 2%
- Population Mitochondria Different-Phenotype (%) [2, 6]: 60% and 50%
- Population Mitotic Cells (%) [2, 6]: 41% and 40%
- Population Normal (%) [2, 6]: 86% and 83%
- Population Pyknosed Nuclei (%) [2, 6]: 8% and 6%
- Population Tubulin-Different-Phenotype (%) [2, 6]: 72% and 71%
- Total Cell Count [2, 6]: 413 and 427
- Population Apoptotic (%) [2, 7]: 95% and 72%
- Population Fragmented Nuclei (%) [2, 7]: 11% and 14%
- Population Healthy Nuclei (%) [2, 7]: 59% and 66%
- Population Hoechst High Intensity Objects (%) [2, 7]: 67% and 66%
- Population Membrane Permeable-Phenotype (%) [2, 7]: 14% and 13%
- Population Mitochondria Different-Phenotype (%) [2, 7]: 66% and 63%
- Population Normal (%) [2, 7]: 32% and 33%
- Population Pyknosed Nuclei (%) [2, 7]: 29% and 19%
- Population Tubulin-Different-Phenotype (%) [2, 7]: 61% and 55%
- Total Cell Count [2, 7]: 216 and 168
- Population Apoptotic (%) [2, 8]: 40% and 66%
- Population Fragmented Nuclei (%) [2, 8]: 5%
- Population Healthy Nuclei (%) [2, 8]: 88% and 87%
- Population Hoechst High Intensity Objects (%) [2, 8]: 8% and 10%
- Population Membrane Permeable-Phenotype (%) [2, 8]: 1% and 0%
- Population Mitochondria Different-Phenotype (%) [2, 8]: 32% and 41%
- Population Mitotic Cells (%) [2, 8]: 59% and 33%
- Population Normal (%) [2, 8]: 91% and 89%
- Population Pyknosed Nuclei (%) [2, 8]: 5% and 7%
- Population Tubulin-Different-Phenotype (%) [2, 8]: 61% and 73%
- Total Cell Count [2, 8]: 596 and 593
- Population Apoptotic (%) [2, 9]: 77% and 87%
- Population Fragmented Nuclei (%) [2, 9]: 9% and 15%
- Population Healthy Nuclei (%) [2, 9]: 57% and 60%
- Population Hoechst High Intensity Objects (%) [2, 9]: 67%
- Population Membrane Permeable-Phenotype (%) [2, 9]: 14% and 10%
- Population Mitochondria Different-Phenotype (%) [2, 9]: 63% and 70%
- Population Mitotic Cells (%) [2, 9]: 22% and 12%
- Population Normal (%) [2, 9]: 32%
- Population Pyknosed Nuclei (%) [2, 9]: 32% and 24%
- Population Tubulin-Different-Phenotype (%) [2, 9]: 48% and 57%
- Total Cell Count [2, 9]: 254 and 203
- Population Apoptotic (%) [3, 4]: 100% and 51%
- Population Fragmented Nuclei (%) [3, 4]: 11% and 6%
- Population Healthy Nuclei (%) [3, 4]: 70% and 76%
- Population Hoechst High Intensity Objects (%) [3, 4]: 0%
- Population Membrane Permeable-Phenotype (%) [3, 4]: 16% and 7%
- Population Normal (%) [3, 4]: 100%
- Population Pyknosed Nuclei (%) [3, 4]: 17% and 16%
- Population Tubulin-Different-Phenotype (%) [3, 4]: 19% and 25%
- Population Apoptotic (%) [3, 5]: 36% and 24%
- Population Healthy Nuclei (%) [3, 5]: 22% and 29%
- Population Hoechst High Intensity Objects (%) [3, 5]: 3% and 12%
- Population Membrane Permeable-Phenotype (%) [3, 5]: 16% and 11%
- Population Mitochondria Different-Phenotype (%) [3, 5]: 50% and 51%
- Population Mitotic Cells (%) [3, 5]: 63% and 75%
- Population Normal (%) [3, 5]: 96% and 87%
- Population Pyknosed Nuclei (%) [3, 5]: 35% and 56%
- Population Tubulin-Different-Phenotype (%) [3, 5]: 50%
- Population Apoptotic (%) [3, 6]: 69% and 75%
- Population Fragmented Nuclei (%) [3, 6]: 4% and 5%
- Population Healthy Nuclei (%) [3, 6]: 69% and 77%
- Population Hoechst High Intensity Objects (%) [3, 6]: 0%
- Population Membrane Permeable-Phenotype (%) [3, 6]: 17% and 6%
- Population Mitotic Cells (%) [3, 6]: 30% and 24%
- Population Normal (%) [3, 6]: 100%
- Population Pyknosed Nuclei (%) [3, 6]: 26% and 16%
- Population Tubulin-Different-Phenotype (%) [3, 6]: 26% and 23%
- Population Apoptotic (%) [3, 7]: 56%
- Population Healthy Nuclei (%) [3, 7]: 19% and 22%
- Population Hoechst High Intensity Objects (%) [3, 7]: 8% and 11%
- Population Mitochondria Different-Phenotype (%) [3, 7]: 75% and 69%
- Population Mitotic Cells (%) [3, 7]: 43%
- Population Normal (%) [3, 7]: 91% and 88%
- Population Pyknosed Nuclei (%) [3, 7]: 39% and 64%
- Population Tubulin-Different-Phenotype (%) [3, 7]: 50% and 60%
- Population Apoptotic (%) [3, 8]: 80% and 88%
- Population Fragmented Nuclei (%) [3, 8]: 7% and 5%
- Population Healthy Nuclei (%) [3, 8]: 49% and 66%
- Population Hoechst High Intensity Objects (%) [3, 8]: 0%
- Population Membrane Permeable-Phenotype (%) [3, 8]: 14% and 19%
- Population Mitochondria Different-Phenotype (%) [3, 8]: 25% and 53%
- Population Mitotic Cells (%) [3, 8]: 20% and 11%
- Population Normal (%) [3, 8]: 100%
- Population Pyknosed Nuclei (%) [3, 8]: 43% and 28%
- Population Tubulin-Different-Phenotype (%) [3, 8]: 21% and 40%
- Population Apoptotic (%) [3, 9]: 53% and 87%
- Population Healthy Nuclei (%) [3, 9]: 31% and 12%
- Population Membrane Permeable-Phenotype (%) [3, 9]: 53% and 57%
- Population Mitochondria Different-Phenotype (%) [3, 9]: 84%
- Population Normal (%) [3, 9]: 95% and 83%
- Population Pyknosed Nuclei (%) [3, 9]: 36% and 80%
- Population Tubulin-Different-Phenotype (%) [3, 9]: 100% and 73%
